Results published in publication PMC6175223 (Journal of Clinical Pharmacology, 2018).
Like-named read-outs stand apart in the source and are kept apart here.

Legend:
Study B = type: in vivo, human; settings: for AUC(0-inf) / Cmax / Vd/F / half-life / Tmax: male, human, plasma; for Cmax / Vd/F / half-life / CL/F: geometric mean (geometric CV%); for Vd/F: Vz/F; for Tmax: median (minimum, maximum)
Study A = type: in vivo, human; settings: for Cmax / Vd/F / half-life / Tmax: male, human, plasma, oral, 4 mg; for Cmax / Vd/F / half-life / CL/F: geometric mean (geometric CV%); for Vd/F: Vz/F; for Tmax: median (minimum, maximum)
[1] = Study A: caffeine clearance in smokers and nonsmokers; type: in vivo, human; settings: for Caffeine plasma clearance CL/F: 200 mg oral caffeine, geometric mean
How it was run: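 A 200 mg oral caffeine capsule was given on day 6 after an overnight fast of ≥10 h, with a methylxanthine-free diet for ≥1 week before and during the study. Plasma caffeine and paraxanthine were sampled predose and at 0.5–12 h. LC-MS/MS, LLOQ 20 ng/mL. Noncompartmental CL/F. ANOVA on ln-transformed data with cohort as fixed effect; smoker/nonsmoker geometric means.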

[2] = Study A safety assessment; type: in vivo, human
How it was run: (§1)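 Safety was monitored by adverse-event reporting, physical examination, vital signs, 12-lead ECG and clinical laboratory tests. Concomitant medications and AEs were recorded from signing of the consent form until a follow-up safety telephone call. SAEs made known within 28 days after the last investigational dose were also recorded, as were later SAEs suspected to be related.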

[3] = Study B safety assessment; type: in vivo, human
How it was run: as §1

[4] = cited from earlier work
[5] = healthy adult men; cited from earlier work
[6] = cited from earlier work; remark: listed apart in the source
CYP1A2 = settings: in vitro; earlier data, no reference given; cited from earlier work
CYP3A4 = settings: in vitro; earlier data, no reference given; cited from earlier work
CYP2C19 = settings: in vitro; earlier data, no reference given; cited from earlier work
CYP2D6 = settings: in vitro; earlier data, no reference given; cited from earlier work
[7] = oral, 4 mg, pomalidomide 4 mg administered alone
[8] = oral, 4 mg, pomalidomide 4 mg administered with fluvoxamine
[9] = with fluvoxamine compared with alone
[10] = smokers compared with nonsmokers
[11] = multiple dose, 0.5- to 2-mg dose range

Molecule `Nc1cccc2c1C(=O)N(C1CCC(=O)NC1=O)C2=O` (stereo not shown) [pomalidomide] has an AUC(0-inf) (Study B; oral) of 1190 ng·h/mL, an AUC(0-inf) (Study B; oral, 4 mg) of 526 ng·h/mL and a Cmax (Study B; [7]) of 49.2 ng/mL. The Cmax (Study B; [8]) was 59.5 ng/mL, the Vd/F (Study B; [7]) was 65.4 L and the Vd/F (Study B; [8]) was 64 L. The half-life (Study B; oral, 4 mg, t1/2, pomalidomide 4 mg administered alone) was 6 h, the half-life (Study B; oral, 4 mg, t1/2, pomalidomide 4 mg administered with fluvoxamine) was 13.1 h and the Tmax (Study B; [7]) was 3 h. The Tmax (Study B; [8]) was 4.5 h, the AUC(0-inf) (Study B; po, 4 mg) was 526 ng·h/mL and the CL/F (Study B; pomalidomide 4 mg administered alone) was 7.6 L/h. For the same molecule, the CL/F (Study B; pomalidomide 4 mg administered with fluvoxamine) was 3.4 L/h, the “Increase of AUC0-inf” value (Study B; [9]) was 125.1% and the “Increase of Cmax” value (Study B; [9]) was 23.7%. For the same molecule, the “Ratio (%) of geometric means, AUC0-inf” value (Study B; with fluvoxamine versus alone) was 225.1%, the “Ratio (%) of geometric means, Cmax” value (Study B; with fluvoxamine versus alone) was 123.7% and the Cmax (Study A; nonsmokers) was 56.3 ng/mL. It also gave a Cmax (Study A; smokers) of 64.4 ng/mL, a Vd/F (Study A; nonsmokers) of 65.8 L and a Vd/F (Study A; smokers) of 59.7 L. For the same molecule, the half-life (Study A; t1/2, nonsmokers) was 7.8 h, the half-life (Study A; t1/2, smokers) was 4.8 h and the Tmax (Study A; nonsmokers) was 3 h. For the same molecule, the Tmax (Study A; smokers) was 1.8 h, the CL/F (Study A; nonsmokers) was 5.8 L/h and the CL/F (Study A; nonsmokers, listed as Pomalidomide) was 5.8 (19.6) L/h. The “Decrease of AUC0-inf (lower in smokers)” value (Study A; [10]) was 32.3%, the “Increase of Cmax (higher in smokers)” value (Study A; [10]) was 14.4% and the “Ratio (%) of geometric means, AUC0-inf” value (Study A; smokers/nonsmokers) was 67.7%. For the same molecule, the “Ratio (%) of geometric means, Cmax” value (Study A; smokers/nonsmokers) was 114.4%, the CL/F (Study A; smokers) was 8.6 L/h and the CL/F (Study A; smokers, listed as Pomalidomide) was 8.6 (32.5) L/h. The “Correlation between caffeine clearance and pomalidomide clearance” value ([1]; in vivo, study A) was “good correlation”, the “Difference in incidence of TEAEs between smokers and nonsmokers” value ([2]; only TEAEs that occurred after pomalidomide dosing) was “no difference” and the Safety and tolerability ([2]; single oral dose of 4 mg in healthy male smokers and nonsmokers ≥ 40 to ≤ 80 years old) was “safe and well tolerated”. The Deaths ([2]; study A) was “no deaths”, the “Number of TEAEs suspected of being related to the study drug” value ([2]; study A) was 22 and the “SAEs or severe TEAEs” value ([2]; study A) was “No subject experienced an SAE or severe TEAE”. For the same molecule, the “Number of TEAEs reported” value ([2]; study A overall) was 37, the “Subjects reporting TEAEs suspected of being related to the study drug” value ([2]; study A, 12 subjects) was 21.8% and the “Number of TEAEs of moderate severity” value ([2]; study A, all presyncope, not considered related to the study drug) was 3. The Safety and tolerability ([3]; single oral 4 mg pomalidomide coadministered with multiple oral 50-mg doses of fluvoxamine, healthy male subjects) was “safe and well tolerated”, the “Deaths, SAEs, or TEAEs leading to discontinuation” value ([3]; study B) was “No deaths, SAEs, or TEAEs leading to discontinuation were reported” and the “TEAEs related to the study drug” value ([3]; study B) was “No subject reported at least 1 TEAE related to the study drug”. The “Subjects reporting TEAEs” value ([3]; study B overall, 1 of 15 subjects) was 6.7%, the “mean apparent terminal half-life (t1/2)” value [4] was “approximately 7.5 hours” and the “Accumulation (AUC and Cmax)” value [4, 11] was “less than 14.0%”. For the same molecule, the “Time to steady state” value [4, 11] was ≤ 3 days, the “Dose proportionality of systemic exposure (AUC)” value ([4]; single dose up to 50 mg) was “approximately dose‐proportional” and the “Fraction of the dose excreted in urine as unchanged drug” value [5] was < 5.0 % of the administered dose. The “Renal excretion of pomalidomide-related material” value [5] was ~73.0 % of the administered dose, the “Change in pomalidomide exposure (in words)” value ([6]; coadministration of ketoconazole) was “mild increase in pomalidomide exposure that was not considered clinically relevant” and the “Change in mean pomalidomide exposure (in words)” value ([6]; concomitant fluvoxamine and ketoconazole, healthy men) was “approximately doubled”. For the same molecule, the t1/2 ([6]; prior drug interaction study) was 6.1 h, the “Increase of total drug exposure” value ([6]; single 4-mg dose with CYP3A inhibitor ketoconazole versus alone) was 18.8% and the “Increase of total drug exposure” value ([6]; single 4-mg dose with ketoconazole + fluvoxamine versus alone) was 145.7%. The “Metabolism by CYP enzyme” value (CYP1A2) was “capable of metabolizing pomalidomide”, the “Metabolism by CYP enzyme” value (CYP3A4) was “capable of metabolizing pomalidomide” and the “Metabolism by CYP enzyme” value (CYP2C19) was “to a minor extent”. The “Metabolism by CYP enzyme” value (CYP2D6) was “to a minor extent”.

In the case of `Cn1c(=O)c2c(ncn2C)n(C)c1=O` [caffeine], the “Caffeine plasma clearance CL/F” value ([1]; nonsmokers (cohort B)) was 5.3 L/h, the “Caffeine plasma clearance CL/F” value ([1]; smokers (cohort A)) was 9.9 L/h and the “Caffeine clearance, fold higher in smokers than in nonsmokers” value ([1]; smokers versus nonsmokers) was “approximately 2 fold”.
